ChEMBL document CHEMBL1149846, “The role of lipophilicity in determining binding affinity and functional activity for 5-HT2A receptor ligands” (Bioorg Med Chem, 2008)
pKi: −log10 of the molar value.

Experiments:
[1] = target: 5-hydroxytryptamine receptor 2A (Rattus norvegicus) (UniProt P14842); experiment: Agonist activity at Sprague-Dawley rat 5HT2A receptor by drug discrimination assay; format: functional; settings: filed as agonist
[2] = target: T1, 5-hydroxytryptamine receptor 2A (Rattus norvegicus, UniProt P14842); experiment: Displacement of [3H]MDL100907 from 5HT2A receptor in Sprague-Dawley rat brain by liquid scintillation spectroscopy
T1 sequence (P14842 whole entry): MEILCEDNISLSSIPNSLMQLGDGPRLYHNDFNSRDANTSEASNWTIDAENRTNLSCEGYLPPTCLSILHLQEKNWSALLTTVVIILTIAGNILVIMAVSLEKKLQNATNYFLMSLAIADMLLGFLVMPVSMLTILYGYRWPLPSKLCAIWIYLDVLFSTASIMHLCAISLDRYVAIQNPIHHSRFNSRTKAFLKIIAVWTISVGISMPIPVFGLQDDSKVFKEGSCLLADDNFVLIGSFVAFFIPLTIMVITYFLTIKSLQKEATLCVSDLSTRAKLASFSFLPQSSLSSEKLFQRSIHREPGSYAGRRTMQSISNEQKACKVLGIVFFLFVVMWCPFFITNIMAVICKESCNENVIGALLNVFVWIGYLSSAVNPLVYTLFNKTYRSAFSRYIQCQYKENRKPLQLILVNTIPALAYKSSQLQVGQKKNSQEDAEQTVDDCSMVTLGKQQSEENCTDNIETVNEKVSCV
How it was run: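 Frontal cortex from male Sprague-Dawley rat brains, washed in 50 mM Tris-HCl pH 7.4 and resuspended in buffer with 0.5 mM Na2EDTA, 10.0 μM pargyline, 5.7 mM CaCl2 and 0.1% ascorbate. Cinanserin (10 μM) defined nonspecific binding. Bound label was collected by GF/C filtration and counted. Values from ≥3 experiments, each in triplicate.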

[3] = target: 5-hydroxytryptamine receptor 2A (Rattus norvegicus) (UniProt P14842); experiment: Antagonist activity at Sprague-Dawley rat 5HT2A receptor by drug discrimination assay; format: functional; settings: filed as antagonist
[4] = target: T1, 5-hydroxytryptamine receptor 2A; experiment: Displacement of [3H]ketanserin from 5HT2A receptor in Sprague-Dawley rat brain by liquid scintillation spectroscopy

5-hydroxytryptamine receptor 2A (Rattus norvegicus), sequence (P14842 whole entry): as above

Structure (SMILES) | Efficacy [1] | pKi [2] | Efficacy [3] | pKi [4]
CN(C)CCc1c[nH]c2ccccc12 | Agonist | 5.79 |  | 
CN(C)CCc1c[nH]c2sccc12 |  | 5.43 | Antagonist | 
CN(C)CCc1c[nH]c2ccsc12 |  | 5.34 | Antagonist | 
COc1cc(CCN)cc(OC)c1OCCc1ccccc1 |  |  | Antagonist | 7.23
COc1cc(CCN)cc(OC)c1OC | Agonist |  |  | 
Cc1nc2sccn2c(=O)c1CCN1CCC(=C(c2ccc(F)cc2)c2ccc(F)cc2)CC1 |  |  | Antagonist | 
NCCc1c2c(c(Br)c3c1OCC3)OCC2 | Agonist |  |  | 
NCCc1c2c(cc3c1OCC3)OCC2 | Agonist |  |  | 
COc1cc(C)cc(OC)c1CC(C)N (racemic) | Agonist |  |  | 6.45
CSc1c2c(c(CC(C)N)c3c1OCC3)CCO2 (racemic) |  | 6.32 |  | 
COc1cc2c(cc1Br)OCCC(N)C2 (racemic) |  |  |  | 6.37
CSc1cc(CC(C)N)c(SC)cc1C (racemic) |  |  | Antagonist | 6.75
CC(N)Cc1c2ccccc2c(Br)c2ccccc12 (racemic) |  | 6.50 | Antagonist | 
CC(N)Cc1cc(F)c(Br)cc1F (racemic) |  | 5.60 | Antagonist | 
COc1cc(CC(C)N)c(OC)cc1I (racemic) | Agonist |  |  | 7.72
COc1cc(C(F)(F)F)c(OC)cc1CC(C)N (racemic) | Agonist |  |  | 7.48
CC(N)Cc1c2c(c(Br)c3c1OCC3)OCC2 (racemic) | Agonist |  |  | 
CC(N)Cc1c2ccoc2c(Br)c2ccoc12 (racemic) | Agonist |  |  | 
CCc1cc(OC)c(CC(C)N)cc1OC (racemic) | Agonist |  |  | 
COc1cc(CC(C)N)c(OC)cc1Br (racemic) | Agonist |  |  | 
COc1cc(CC(C)N)c(OC)cc1C (racemic) [DOM] |  |  |  | 7.00
CN(C)CCc1c[nH]c2cccc(O)c12 [PSILOCIN] | Agonist | 6.49 |  | 
